These results are taken from ChEMBL document CHEMBL5154924, “Discovery of In Vivo Active Sphingosine-1-phosphate Transporter (Spns2) Inhibitors” (J Med Chem, 2022).

Usually inhibition stands for the drop in the measured response relative to a control, in per cent. A low value points to little suppression.

The target in the experiment is T1, Sphingosine-1-phosphate transporter SPNS2 (Mus musculus) (UniProt Q91VM4).
T1 sequence (whole entry): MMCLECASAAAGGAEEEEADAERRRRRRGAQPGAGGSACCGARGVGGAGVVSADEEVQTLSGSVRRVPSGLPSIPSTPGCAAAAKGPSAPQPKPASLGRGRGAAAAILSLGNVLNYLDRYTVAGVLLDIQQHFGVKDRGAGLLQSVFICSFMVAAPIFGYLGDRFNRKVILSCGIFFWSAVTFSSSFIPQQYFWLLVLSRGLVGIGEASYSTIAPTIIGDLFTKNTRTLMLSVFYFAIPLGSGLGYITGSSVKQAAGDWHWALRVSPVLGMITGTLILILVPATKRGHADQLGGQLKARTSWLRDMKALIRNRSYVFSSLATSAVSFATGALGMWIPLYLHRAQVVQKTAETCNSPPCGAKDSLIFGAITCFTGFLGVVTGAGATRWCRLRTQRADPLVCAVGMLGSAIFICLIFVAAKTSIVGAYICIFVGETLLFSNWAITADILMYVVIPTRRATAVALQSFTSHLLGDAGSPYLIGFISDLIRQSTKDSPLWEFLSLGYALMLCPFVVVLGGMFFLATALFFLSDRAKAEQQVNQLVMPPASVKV
In words: Inhibition of mouse Spns2 transfected in human HeLa cells by measuring S1P release at 2 uM by LC/MS analysis relative to control. In kind it is cell-based. The gist of the method:
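HeLa cells stably transfected with mouse Spns2 and selected with G418, grown to near confluence. Medium replaced with RPMI 1640/0.2% fatty acid-free BSA containing 1 mM 4-deoxypyridoxine, 2 mM NaF and 0.2 mM Na₃VO₄. Compound added to duplicate wells, incubated 18–20 h. Medium S1P measured by LC-MS/MS against d₇-S1P after TCA precipitation and methanol extraction. Inhibition expressed relative to no-inhibitor control.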
Turning to `CCCCCCCCCCc1ccc(-c2c[nH]c(CCCN)n2)cc1`, the inhibition stood at 63%.

Consider `CCCCCCCC(=O)NCc1ccc(-c2noc(CCCN)n2)cc1`, for which the inhibition was 11%.

For `CCCCCCCCCCc1ccc(-c2noc(CN)n2)cc1`, the inhibition was 62%.

Turning to `CCCCCCCCCCCc1ccc(-c2noc(CCCN)n2)cc1`, the inhibition was 49%.

Turning to `CCCCCCCCc1ccc(-c2noc(CCCN)n2)cc1`, the inhibition was 70%.

The molecule `CCCCCCCCCCc1ccc(-c2noc(CCCCN)n2)cc1` came in with an inhibition of 55%.

`CCCCCCCCCCc1ccc(-c2noc(CC[C@@H](N)C(=O)O)n2)cc1` had an inhibition of 5%.

Molecule `CCCCCCCCCc1ccc(Cc2noc(CCCN)n2)cc1` registered an inhibition of 34%.

For `CCCCCCCCCCc1ccc(-c2noc([C@@H]3CCCN3)n2)cc1`, the inhibition turned out to be 21%.

Molecule `CCCCCCCOc1ccc2cc(-c3noc(CCCN)n3)ccc2c1` displayed an inhibition of 8%.

For `CCCCCCCCCCc1ccc(-c2noc(CCCNC)n2)cc1`, the inhibition turned out to be 45%.

`CCCCCCCCCCc1ccc(-c2noc([C@H](N)CCCCN)n2)cc1` gave an inhibition of 50%.

As to `CCCCCCCCCCc1ccc(-c2cnn(CCCN)c2)cc1`, the inhibition was determined as 50%.

As for `CCCCCCCCCCc1ccc(-c2noc([C@H]3CCC[C@@H](N)C3)n2)cc1`, the inhibition worked out at 29%.

`CCCCCCCCCCc1ccc(-c2noc(CC(O)CNCC)n2)cc1` (stereo unspecified) gave an inhibition of 5%.

Take `CCCCCCCCCCc1ccc(-c2noc(-c3cccc(CN)c3)n2)cc1`: the inhibition came out at 2%.

The molecule `CCCCCCCCCCc1ccc(-c2noc([C@H]3CCCN3)n2)cc1` registered an inhibition of 12%.

Molecule `CCCCCCCCCCc1ccc(-c2noc([C@@H](N)CCN)n2)cc1` gave an inhibition of 14%.

`CCCCCCCCCCc1ccc(-c2noc(CC(O)CN)n2)cc1` (stereo unspecified): the inhibition was 59%.

Regarding `CCCCCCCCCCc1ccc(-c2noc(CC(O)CN3CCOCC3)n2)cc1` (stereo unspecified), the inhibition stood at 0%.

As to `CCCCCCc1ccc(-c2noc(CCCN)n2)cc1`, the inhibition is 55%.

Molecule `CCCCCCCCCCc1ccc(-c2noc(CCCN3CCCCC3)n2)cc1` returned an inhibition of 0%.

Turning to `CCCCCCCCCCc1ccc(-c2noc([C@@H]3CC[C@H](N)C3)n2)cc1`, the inhibition came to 38%.

Turning to `CCCCCCCCCOc1ccc(-c2noc(CCCN)n2)cc1F`, the inhibition came out at 50%.

For the molecule `CCCCCCCCCCc1ccc(-c2noc(CCN)n2)cc1`, the inhibition came to 59%.

Take `CCCCCCCc1ccc(-c2noc(CCCN)n2)cc1`: the inhibition was 52%.

As for `CCCCCCCCc1ccc(CCc2noc(CCCN)n2)cc1`, the inhibition worked out at 40%.

In turn, `CCCCCCCCNC(=O)c1ccc(-c2noc(CCCN)n2)cc1` returned an inhibition of 0%.

As for `CCCCCCCCCCc1ccc(-c2ccnn2CCCN)cc1`, the inhibition was 45%.

Take `CCCCCCCCCCc1ccc(-c2noc([C@@H](N)CCCCN)n2)cc1`: the inhibition was 43%.

With `CCCCCCCCCCc1ccc(-c2noc(CC(O)CN(C)C)n2)cc1` (stereo unspecified), the inhibition came out at 61%.

On to `CCCCCCCCCCc1ccc(-c2ccn(CCCN)n2)cc1`, for which the inhibition was 44%.

In the case of `CCCCCCCCCCc1ccc(-c2noc([C@@H]3CCC[C@@H](N)C3)n2)cc1`, the inhibition is 13%.

Take `CCCCCCCCCCc1ccc(-c2noc([C@H]3CCNC3)n2)cc1`: the inhibition was found to be 26%.

`CCCCCCCCCCc1ccc(-c2noc([C@@H]3CCNC3)n2)cc1` yielded an inhibition of 62%.

As for `CCCCCCCCCOc1ccc(-c2noc(CCCN)n2)cc1C(F)(F)F`, the inhibition came out at 24%.

Consider `CCCCCCCCCCc1ccc(-c2coc(CCCN)n2)cc1`, for which the inhibition worked out at 49%.

`CCCCCCCCCCc1ccc(-c2noc(CC3CNC3)n2)cc1` gave an inhibition of 63%.

`CCCCCCCCCCc1ccc(-c2noc(CCCN3CCCC3)n2)cc1` registered an inhibition of 3%.

On to `CCCCCCCCCCc1ccc(-c2noc(C(Cl)CCN)n2)cc1` (stereo unspecified), for which the inhibition came to 5%.

Molecule `CCCCCCCCCCc1ccc(-c2noc(C3CCNCC3)n2)cc1` yielded an inhibition of 66%.
